Each block holds one molecule with its values, some of them ahead of it.
Legend:
[1] = tested on: N/TERT-1 immortalized keratinocytes; experiment: CTG cell viability in N/TERT-1 keratinocytes; format: cell-based, human; details: VbP 10 μM, CQ compounds 20 μM, 24 h
Method in brief: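 N/TERT-1 keratinocytes are grown in keratinocyte serum-free medium with 1× penicillin/streptomycin, bovine pituitary extract (25 μg/mL) and EGF (0.2 ng/mL) at 37 °C in 5% CO2. Plating density is 2000 cells/well in 384-well plates, with compound added by pin tool. After 24 h, CellTiter-Glo reagent is added, plates are shaken 2 min, held 10 min at 25 °C, and luminescence is read. Values are means ± SEM of three biological replicates.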

[2] = tested on: BMDMs from C57BL/6J mice and RAW264.7 cells; experiment: LDH release and GSDMD cleavage in mouse BMDMs and RAW264.7 cells; format: cell-based; details: VbP 10 μM, CQ31/CQ80 20 μM, 24 h
Method in brief: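 BMDMs: bone marrow is collected from femurs and tibias of 7–12-week-old C57BL/6J mice, strained (70 μm) and RBC-lysed. Cells are cultured 6 days at 37 °C in DMEM with 10% FBS and 15–20% L-cell medium, then replated. RAW264.7 cells are grown in DMEM with 10% FBS and seeded at 5 × 10^5 per well in 12-well plates. Both receive compound for 24 h. LDH is read relative to a Triton X-100 lysis control, and immunoblots use an anti-mouse GSDMD rabbit monoclonal. RAW264.7 data are means ± SEM, n = 3.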

[3] = tested on: DOX-inducible CARD8 E274R mutant THP-1 cells; experiment: CARD8 E274R mutant NT degradation assay in CARD8^−/− THP-1 cells; format: cell-based, human; details: DOX 100 ng/mL 16 h; VbP 10 μM, CQ31/CQ80 20 μM, VP-OMe 1 mM, MeBs 10 μM; 6 h
Method in brief: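 Parental CARD8-knockout THP-1 cells carry a stably integrated doxycycline-inducible CARD8 E274R construct. Cells are grown in RPMI 1640 with L-glutamine and 10% FBS at 37 °C in 5% CO2. They are induced with or without DOX (100 ng/mL, 16 h), then exposed to test compounds for 6 h.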

[4] = Stability in cell culture supernatants; format: in vitro ADME
Method in brief: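 Test compounds are incubated in conditioned medium collected from MV4;11 cultures for 24 h at 37 °C. Intact compound and the free acid product are then quantified by LC/MS, with species identified by retention time. Values are means ± SEM of three biological replicates.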

MV4;11 cells = experiment: PI uptake in MV4; format: cell-based, human; details: 6.25 μM; WT, CASP1^−/−, CARD8^−/− cells
Method in brief: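 MV4;11 cells (WT, CASP1−/− or CARD8−/−) were plated at 2 × 10^4 cells/well in 384-well format in RPMI and treated with test compound (6.25 μM) for 6 h before PI uptake monitoring. PI was added at 10 μM final. Fluorescence (Ex/Em 535/617 nm) was read every 5 min at 37 °C, baseline-corrected to DMSO vehicle and normalised to maximum response.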

OCI-AML2 cells [5] = experiment: PI uptake in OCI-AML2 cells; format: cell-based, human; details: 6.25 μM, compared to CQ31
Method in brief: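 OCI-AML2 cells (2 × 10^4 per well, 384-well, RPMI) are treated with 6.25 μM compound, with PI added at 10 μM final. PI fluorescence (Ex/Em 535/617 nm) is recorded at 37 °C every 5 min over 6 h. Signals are baseline-corrected to DMSO vehicle and normalized to the maximum response. Values are means ± SEM of three biological replicates.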

OCI-AML2 cells [6] = experiment: CTG cell viability in WT and CARD8^−/− OCI-AML2 cells; format: cell-based, human; details: 24 h
Method in brief: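 Test compound was added by pintool at various concentrations to OCI-AML2 cells (WT or CARD8−/−) plated at 2000 cells/well in 384-well format, in RPMI 1640 with L-glutamine and 10% FBS. Cells were incubated for 24 h at 37 °C in 5% CO2. CellTiter-Glo was then added, plates were shaken for 2 min and held at 25 °C for 10 min, and luminescence was read.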

[7] = tested on: MV4;11, OCI-AML2, and THP-1 cells; experiment: LDH release and GSDMD cleavage immunoblot in WT and CARD8^−/− cells; format: cell-based, human; details: 20 μM, 24 h, but not CARD8^−/−
human resting T cells = experiment: GSDMD cleavage in human resting T cells; format: cell-based; details: 20 μM, 24 h
Method in brief: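 Primary human T cells (>90% purity by flow cytometry) are thawed in RPMI-1640 with 10% FBS and cultured with 30 U/mL IL-2. Cells receive test compound for 24 h, then are washed twice in PBS and lysed by sonication. Protein is normalized before SDS-PAGE, and blots are probed with an anti-GSDMD rabbit polyclonal and imaged by infrared fluorescence.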

THP-1 cells = experiment: LDH release and GSDMD cleavage in knockout THP-1 cells; format: cell-based, human; details: 20 μM, 24 h; for Pyroptosis in DPP8/9^−/− THP-1 cells: LDH release and GSDMD cleavage
[8] = target: CARD8-DPP9 ternary complex in HEK 293T^CASP1+GSDMD cells (Homo sapiens, UniProt Q86TI2); experiment: dTAG-based CARD8-DPP9 ternary complex disruption assay; format: cell-based; details: dTAG-13 500 nM; VbP 10 μM, CQ31 20 μM, CQ80 20 μM, VP-OMe 1 mM; 6 h; LDH release
recombinant human PEPD = target: T1, recombinant human PEPD (Homo sapiens, UniProt P12955); experiment: Inhibition of recombinant PEPD, alanine release assay; format: biochemical
T1 sequence (P12955 1-493): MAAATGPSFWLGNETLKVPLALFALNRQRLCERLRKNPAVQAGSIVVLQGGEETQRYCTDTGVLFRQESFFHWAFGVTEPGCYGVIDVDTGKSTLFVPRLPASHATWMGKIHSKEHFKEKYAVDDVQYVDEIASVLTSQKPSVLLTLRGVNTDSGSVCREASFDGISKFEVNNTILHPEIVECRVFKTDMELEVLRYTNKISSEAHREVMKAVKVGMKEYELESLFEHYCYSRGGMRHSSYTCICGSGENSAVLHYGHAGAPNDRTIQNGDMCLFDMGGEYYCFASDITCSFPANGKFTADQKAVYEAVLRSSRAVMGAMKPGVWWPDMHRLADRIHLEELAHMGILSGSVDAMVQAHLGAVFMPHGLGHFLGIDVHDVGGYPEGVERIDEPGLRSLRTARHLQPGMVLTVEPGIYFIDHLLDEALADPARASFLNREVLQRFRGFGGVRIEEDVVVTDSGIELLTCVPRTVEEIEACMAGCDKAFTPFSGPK

recombinant XPNPEP1 = recombinant XPNPEP1 (Homo sapiens, UniProt Q9NQW7); experiment: Inhibition of recombinant XPNPEP1, H-Lys; format: biochemical; details: recombinant XPNPEP1
[9] = after 24 h; cited from earlier work

CARD8-DPP9 ternary complex in HEK 293T^CASP1+GSDMD cells, sequence (Q86TI2 whole entry, one chain of several): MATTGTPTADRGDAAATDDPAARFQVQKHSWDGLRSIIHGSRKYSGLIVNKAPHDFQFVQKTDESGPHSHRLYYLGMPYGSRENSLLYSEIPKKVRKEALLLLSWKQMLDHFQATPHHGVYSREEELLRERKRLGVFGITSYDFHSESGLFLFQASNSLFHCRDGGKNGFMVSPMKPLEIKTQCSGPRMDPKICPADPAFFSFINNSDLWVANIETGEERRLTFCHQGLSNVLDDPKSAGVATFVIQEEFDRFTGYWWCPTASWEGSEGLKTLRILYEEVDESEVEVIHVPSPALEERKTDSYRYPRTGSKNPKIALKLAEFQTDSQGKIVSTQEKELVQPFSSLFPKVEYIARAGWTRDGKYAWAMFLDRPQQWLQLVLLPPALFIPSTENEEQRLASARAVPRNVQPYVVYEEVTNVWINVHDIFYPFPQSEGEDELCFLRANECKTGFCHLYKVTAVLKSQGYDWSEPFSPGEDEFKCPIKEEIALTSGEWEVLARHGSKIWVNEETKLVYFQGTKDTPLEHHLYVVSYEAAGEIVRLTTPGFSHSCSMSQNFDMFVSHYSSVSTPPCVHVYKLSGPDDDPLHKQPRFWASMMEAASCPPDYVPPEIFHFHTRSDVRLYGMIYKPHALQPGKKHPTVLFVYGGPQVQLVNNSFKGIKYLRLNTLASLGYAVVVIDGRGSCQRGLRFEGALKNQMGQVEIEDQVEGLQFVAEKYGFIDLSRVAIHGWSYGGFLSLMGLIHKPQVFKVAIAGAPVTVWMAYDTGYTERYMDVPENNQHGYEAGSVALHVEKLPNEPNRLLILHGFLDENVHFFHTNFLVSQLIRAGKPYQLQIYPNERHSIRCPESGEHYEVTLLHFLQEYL
recombinant XPNPEP1, sequence (Q9NQW7 whole entry): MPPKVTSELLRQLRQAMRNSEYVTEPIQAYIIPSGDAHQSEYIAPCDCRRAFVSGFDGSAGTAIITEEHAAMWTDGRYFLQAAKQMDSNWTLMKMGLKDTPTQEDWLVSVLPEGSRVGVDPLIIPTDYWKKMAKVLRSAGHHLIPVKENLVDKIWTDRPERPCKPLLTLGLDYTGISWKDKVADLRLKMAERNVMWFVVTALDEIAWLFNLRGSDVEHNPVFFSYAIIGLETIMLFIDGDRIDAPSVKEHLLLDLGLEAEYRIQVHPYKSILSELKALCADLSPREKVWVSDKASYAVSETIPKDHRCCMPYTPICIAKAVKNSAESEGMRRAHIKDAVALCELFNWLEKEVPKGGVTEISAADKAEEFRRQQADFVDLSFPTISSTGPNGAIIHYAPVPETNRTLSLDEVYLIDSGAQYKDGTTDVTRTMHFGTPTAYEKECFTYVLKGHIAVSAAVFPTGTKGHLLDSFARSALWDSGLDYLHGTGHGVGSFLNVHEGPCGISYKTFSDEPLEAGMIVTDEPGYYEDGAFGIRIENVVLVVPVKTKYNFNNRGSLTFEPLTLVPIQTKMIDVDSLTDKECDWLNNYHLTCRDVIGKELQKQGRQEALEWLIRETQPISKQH

Compound: CC(C)[C@H](N)C(=O)N1CCC[C@H]1B(O)O [VbP, ValboroPro, reference compound]
Cell death in N/TERT-1 keratinocytes (human NLRP1 activation) [1]: induced cell death
Pyroptosis in mouse BMDMs and RAW264.7 cells (rodent NLRP1 activation) [2]: induced pyroptosis
Additional cell death in CARD8 E274R assay (NT degradation) [3]: did not cause substantially more death

Fraction remaining intact ([4]; after 24 h at 37 °C): ~ 50%
Compound: COC(=O)[C@H](CC(C)C)NC(=O)[C@@H]1CCCN1C(=O)[C@@H](O)[C@H](N)CC(C)C [CQ80, Methyl ((2S,3R)-3-Amino-2-hydroxy-5-methylhexanoyl)-l-prolyl-l-leucinate]
PI uptake in MV4;11 cells (MV4;11 cells): induced PI uptake in WT but not CASP1^−/− or CARD8^−/−
Rate of lytic cell death by PI uptake in OCI-AML2 cells (OCI-AML2 cells [5]): caused more rapid lytic cell death
Cell death in OCI-AML2 cells (OCI-AML2 cells [6]): induced cell death in WT but not CARD8^−/−
LDH release and GSDMD cleavage [7]: induced lactate dehydrogenase (LDH) release and GSDMD cleavage
GSDMD cleavage in human resting T cells (human resting T cells): induced GSDMD cleavage
Cell death in N/TERT-1 keratinocytes (human NLRP1 activation) [1]: does not activate
Pyroptosis in mouse BMDMs and RAW264.7 cells (rodent NLRP1 activation) [2]: does not activate
Sensitivity of PEPD and XPNPEP1 single knockout THP-1 cells (THP-1 cells): sensitive
Sensitivity of PEPD/XPNPEP1 double knockout THP-1 cells (THP-1 cells): completely resistant
Pyroptosis in DPP8/9^−/− THP-1 cells (THP-1 cells): neither CQ80 nor CQ31 induced any additional pyroptosis
Pyroptosis after dTAG-13 treatment (ternary complex destabilization) [8]: induce more pyroptosis after dTAG-13 treatment
Additional cell death in CARD8 E274R assay (NT degradation) [3]: do not trigger as much degradation as MeBs

PEPD inhibition (in words) (recombinant human PEPD): inhibited PEPD and XPNPEP1 similarly
XPNPEP1 inhibition (in words) (recombinant XPNPEP1): inhibited PEPD and XPNPEP1 similarly
Time to conversion to CQ04 [4]: ≤ 30 min
Compound: COC(=O)[C@@H]1CCCN1C(=O)[C@@H](O)[C@H](N)CC(C)C [CQ31]
PI uptake in MV4;11 cells (MV4;11 cells): induced PI uptake in WT but not CASP1^−/− or CARD8^−/−
Cell death in OCI-AML2 cells (OCI-AML2 cells [6]): induced cell death in WT but not CARD8^−/−
LDH release and GSDMD cleavage [7]: induced lactate dehydrogenase (LDH) release and GSDMD cleavage
GSDMD cleavage in human resting T cells (human resting T cells): induced GSDMD cleavage
Sensitivity of PEPD and XPNPEP1 single knockout THP-1 cells (THP-1 cells): sensitive
Sensitivity of PEPD/XPNPEP1 double knockout THP-1 cells (THP-1 cells): completely resistant
Pyroptosis in DPP8/9^−/− THP-1 cells (THP-1 cells): neither CQ80 nor CQ31 induced any additional pyroptosis
Pyroptosis after dTAG-13 treatment (ternary complex destabilization) [8]: induce more pyroptosis after dTAG-13 treatment
Additional cell death in CARD8 E274R assay (NT degradation) [3]: do not trigger as much degradation as MeBs
De-esterification to CQ04 in cell culture [9]: completely de-esterified

— publication PMC10149104 (Journal of medicinal chemistry, 2023)
